The values below come from ChEMBL document CHEMBL4334444, “Studies of Jatrogossone A as a Reactive Oxygen Species Inducer in Cancer Cellular Models” (J Nat Prod, 2019).

The source made the active and inactive calls. The rule behind the calls is not given here.

For orientation: half-life means how long it takes for the measured level to halve. For orientation: IC50 means the concentration needed to halve the response being measured.

Data set [1] has as its system MCF7. The data set can be described thus: Induction of apoptosis in human MCF7 cells assessed as decrease in caspase 3/7 level after 3 to 24 hrs by Western blot analysis. In kind it is functional, cell-based. The gist of the method: (§1)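 Western blot of KOPN-8 and MCF-7 lysates made in RIPA-type buffer (Tris pH 7.5, Triton X-100, deoxycholate, SDS) with protease and phosphatase inhibitors. 30 μg protein per lane was run on 4–12% Bis-Tris SDS-PAGE and transferred to nitrocellulose. Blots were probed for cleaved caspase-7 and PARP-1 and detected with IR-dye secondaries. Menadione served as positive control: 10 μM in KOPN-8, 30 μM in MCF-7. Blots are representative of three independent experiments.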
(In general: Immunoblotting shows a protein as a band on a membrane.)

In data set [2] the test system is KOPN-8. Description: Induction of apoptosis in human KOPN8 cells assessed as decrease in caspase 3/7 level after 3 to 24 hrs by Western blot analysis. In kind it is functional, cell-based. The gist of the method: as §1
In data set [3] the test system is KOPN-8. Description: Cytotoxicity against human KOPN8 cells assessed as cell viability at 0.95 to 125 uM after 72 hrs in presence of pan caspase inhibitor, Z-VAD-FMK by CellTiter-Glo assay. In kind it is functional, cell-based.
In data set [4] the test system is KOPN-8. The data set can be described thus: Induction of apoptosis in human KOPN8 cells assessed as decrease in viable cells at 10 uM after 24 hrs by Annexin V-FITC and propidium iodide staining based flow cytometry. In kind it is functional, cell-based. In short, it runs like this: (§2)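 KOPN-8 cells were plated at 1.00 × 10^6 per plate and held 12 h at 37 °C, then treated 24 h; positive control 2 μM staurosporine, vehicle DMSO. Cells were stained with Annexin V-FITC and PI and analysed by flow cytometry (FACSCalibur). Profiles are representative of three independent biological replicates.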
A general note: A flow cytometer gives signals particle by particle.

Data set [5] is described as follows: Stability in DMSO assessed as micheal adduct formation by measuring intact compound incubated for 16 hrs in presence of NAC by NMR analysis. In kind it is physicochemical.
Data set [6] deals with MCF7. Description: Induction of ROS generation in human MCF7 cells at 30 uM incubated for 1 hr by CellROX green reagent based fluorescence assay. The format is functional, cell-based. The gist of the method: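 CellROX green ROS assay: cells exposed 1 h at 37 °C (30 μM) with DMSO 0.5% (v/v) negative control, menadione 10 μM positive control, ± NAC (100 μM per figure legend). CellROX green added at 5 μM final, 30 min more; washed, fixed in 4% paraformaldehyde 15 min, fluorescence read at 485 ex/535 em. Mean and SD of at least three experiments; two-way ANOVA.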

Data set [7] deals with U2OS. The data set can be described thus: Induction of apoptosis in human U2OS cells assessed as increase in caspase 3/7 activity incubated for 24 hrs by caspase 3/7 reagent based ApoTox-Glo triplex assay. The format is functional, cell-based. The gist of the method:
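ApoTox-Glo Triplex assay in KOPN-8 or U2OS cells. Cells were incubated 12 h at 37 °C, then treated 24 h across 100–0.15 μM. Viability (GF-AFC, 400Ex/505Em) and cytotoxicity (bis-AAF-R110, 485Ex/520Em) were read after 30 min at 37 °C. Caspase-Glo 3/7 luminescence was then read after 0.5 h at room temperature. Values are mean ± SEM of three independent experiments.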

Data set [8] concerns KOPN-8. Description: Induction of apoptosis in human KOPN8 cells assessed as increase in late apoptotic cells at 10 uM after 24 hrs by Annexin V-FITC and propidium iodide staining based flow cytometry relative to control. In kind it is functional. In short, it runs like this: as §2
Data set [9] has as its system U2OS. Description: Induction of ROS generation in human U2OS cells at 30 uM incubated for 1 hr by CellROX green reagent based fluorescence assay. The format is functional, cell-based. The gist of the method:
(§3)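 CellROX green assay in MCF-7 or U2OS cells. Cells were exposed to test compound for 1 h at 37 °C alongside 0.5% DMSO (negative control) and menadione 10–30 μM (positive control), with or without NAC (50–500 μM) as scavenger. CellROX was then added at 5 μM final for 30 min. Cells were PBS-washed, fixed in 4% paraformaldehyde for 15 min, and fluorescence read at 535 nm.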

The subject of data set [10] is MCF7. Description: Induction of ROS generation in human MCF7 cells at 30 uM incubated for 1 hr in presence of NAC by CellROX green reagent based fluorescence assay. In kind it is functional, cell-based. In short, it runs like this: as §3
Data set [11] is described as follows: Half life in simulated gastric fluid. In kind it is ADME.
Data set [12] concerns KOPN-8. The data set can be described thus: Induction of apoptosis in human KOPN8 cells assessed as early apoptotic cells at 10 uM after 24 hrs by Annexin V-FITC and propidium iodide staining based flow cytometry. The format is functional, cell-based. In short, it runs like this: as §2
Data set [13] concerns B-ALL. Description: Antiproliferative activity against mouse B-ALL cells harboring Bax/Bak double knockout mutant assessed as reduction in cell viability at 1 to 10 uM by CellTiter-Glo assay. In kind it is functional, cell-based. In short, it runs like this: (§4)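 CellTiter-Glo luminescent viability readout. Cells kept at 37 °C under 5% CO2. HMEC primary cells grown in basal medium with growth kit; leukemia lines and murine BCR-ABL (WT, Bax/Bak DKO) cultured per earlier description. Positive controls: staurosporine 25 μM, gambogic acid 10 μM, a toxic quinoline. At least two biological replicates in technical triplicate; luminescence normalized to untreated controls; EC50 computed.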

Data set [14] concerns KOPN-8. The data set can be described thus: Induction of mitochondrial membrane potential loss in human KOPN8 cells at 30 uM by TMRM staining based flow cytometric analysis. In kind it is functional, cell-based. Particulars: TDE = time-dependent effect. In short, it runs like this:
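TMRM flow cytometry. KOPN-8 (4 × 10^4 or 5 × 10^5 per well) or MCF-7 (2 × 10^4 or 2 × 10^5 per well) were seeded 24 h, then treated 24–48 h. FCCP 10 μM was added 10 min before staining as positive control. Cells were stained with TMRM 100 nM for 0.5 h, then PBS-washed, resuspended in PBS with 1% FBS and analysed by flow cytometry; DAPI flagged compromised cells.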

Data set [15] has as its system U2OS. The data set can be described thus: Induction of mito-phagy in human U2OS cells transfected with mKeima-Red-Mito-7 at 1.25 to 2.5 uM incubated for 8 hrs by confocal scanning microscopic method. In kind it is functional, cell-based. The gist of the method:
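U2OS stably expressing mKeima-Red-Mito-7 (G418 250 μg/mL selection, flow-sorted) were plated at 40 000 cells per well and incubated overnight. Cells were treated 8 h at 37 °C; DMSO 0.5% served as negative control. Live cells were imaged by confocal microscopy at 60×. Mitophagy was scored as the ratio of mitophagy-event fluorescence to cytoplasmic mitochondrial fluorescence. Values are mean and SD of at least three experiments.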

In data set [16] the test system is B-ALL. Description: Cytotoxicity against BCR-ABL p185-positive mouse B-ALL cells overexpressing human BCL-2 assessed as inhibition of cell viability after 24 hrs by AnnexinV-FITC/propidium iodide staining based flow cytometric analysis. The format is functional.
Data set [17] deals with U2OS. Description: Induction of ROS generation in human U2OS cells at 30 uM incubated for 1 hr in presence of NAC by CellROX green reagent based fluorescence assay. The format is functional, cell-based. The gist of the method: as §3
A further data set relates to K562. The data set can be described thus: Antiproliferative activity against human K562 cells assessed as reduction in cell viability at 0.1 to 250 uM by CellTiter-Glo assay. In kind it is functional, cell-based. The gist of the method: as §4
(In ATP-based viability assays light output follows the ATP content of the culture.)

The test system of data set [18] is MCF7. Description: Upregulation of Trx expression in human MCF7 at 1 uM after 24 hrs by Western blot analysis. In kind it is functional, cell-based. In short, it runs like this: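 Western blot of KOPN-8 or MCF-7 lysates, 30 μg protein per lane on 4–12% Bis-Tris SDS-PAGE and transferred to nitrocellulose. Blots were probed with an oxidative stress defense antibody cocktail (catalase, SOD1, Trx, smooth muscle actin) and tubulin, and detected with IR-dye secondaries on a LI-COR Odyssey.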

As to `CC(=O)O[C@H]1/C2=C/[C@@H](C)C(=O)C[C@H]3[C@@H](/C=C(\C)C(=O)[C@H]2C[C@H]1C)C3(C)C`, the Activity entry in the data set with MCF7 [1] is “Dose-dependent effect”; with KOPN-8 [2] it was “Dose-dependent effect”; with U2OS [7], “Dose-dependent effect”; with KOPN-8 [8], 15%; in the data set with KOPN-8 [14] it was “Tde”. For the same compound, the result in the data set with KOPN-8 [3], in the data set with MCF7 [10], in the data set on KOPN-8 [12] and in the data set on U2OS [17] was inactive. The outcome in the data set with KOPN-8 [4], with MCF7 [6], in the data set with U2OS [9] and in the data set on U2OS [15] was Active. Also, in data set [5], the Stability entry is on record as “Stable”. The compound further showed a half-life in [11] of 124 h. In addition, the inhibition result in the data set with B-ALL [13] was “Active”. The IC50 in the data set on B-ALL [16] is 7.52 µM.
Turning to `CC1=C2CC(C)(C)/C=C/C(=O)/C(C)=C\C3=C[C@H](C)C[C@]3(O2)C1=O` [JATROPHONE], the Activity entry with MCF7 [1] is “Dose-dependent effect”; with KOPN-8 [2], “Dose-dependent effect”; in the data set on KOPN-8 [14], “Tde”. For the same compound, the inhibition entry in the data set on K562 is “Active”. Besides, the result in the data set with MCF7 [6], in the data set on U2OS [9] and with U2OS [15] was Active. For the same compound, the outcome in the data set with MCF7 [18], in the data set with MCF7 [10] and in the data set on U2OS [17] was inactive.
